Data as given in ChEMBL document CHEMBL1152331, “seco-Abietane diterpenoids, a phenylethanoid derivative, and antitubercular constituents from Callicarpa pilosissima” (2009).
Values after ≈ are worked out from the molar mass of the structure shown.

Test system: Mycobacterium tuberculosis
Assay: Antitubercular activity against Mycobacterium tuberculosis H37Rv after 2 weeks
Format: functional
Settings: 336 h
Summary of the method: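 Agar proportion method on Middlebrook 7H10 with OADC; compound mixed into agar at 50-56 °C by serial dilution, final 100 to 0.8 µg/mL, poured into quadrant plates. Inoculum in 7H9 broth adjusted to McFarland no. 1, then diluted 10-2; 33 µL per quadrant. Incubated 35 °C, 10% CO2, 2 weeks; MIC read. Ethambutol as positive control.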

Compound | MIC
CC[C@H](CC[C@@H](C)[C@H]1CC[C@H]2[C@@H]3CC=C4CC(=O)CC[C@]4(C)[C@H]3CC[C@]12C)C(C)C [BETA-SITOSTENONE] | > 300 µM
COc1cc([C@H]2OC[C@@H]3C(=O)OC[C@@H]32)cc(OC)c1O | 257 µM (≈ 72.1 µg/mL)
COc1ccc(-c2cc(=O)c3c(O)cc(O)cc3o2)cc1 [ACACETIN] | 282 µM (≈ 80.1 µg/mL)
C=C(C)[C@@H]1CC=C2C=C(C(C)C)CC[C@@H]2[C@@]1(C)CCC(=O)O [CALLICARPIC ACID A] | 238 µM (≈ 72.1 µg/mL)
C=C(C)[C@@H]1CCC2=C(C(=O)C=C(C(C)C)C2=O)[C@@]1(C)CCC(=O)O [CALLICARPIC ACID B] | 63.6 µM (≈ 21 µg/mL)
CCCCCCCCCCCCCCCCCC(=O)O [STEARIC ACID] | > 300 µM
C=C(C)[C@@H]1CCc2cc(C(C)C)ccc2[C@@]1(C)CCC(=O)OC | 153 µM (≈ 48.1 µg/mL)
COc1ccc(-c2oc3cc(OC)c(OC)c(O)c3c(=O)c2OC)cc1O [CASTICIN] | 214 µM (≈ 80.1 µg/mL)
C=C(C)[C@@H]1CCC2=C(CCC(C(C)C)=C2)[C@@]1(C)CCC(=O)OC | 38 µM (≈ 12 µg/mL)
C=C(C)[C@@H]1CC=C2C=C(C(C)C)CC[C@]2(O)[C@@]1(C)CCC(=O)O [9R-HYDROXYCALLICARPIC ACID A] | 113 µM (≈ 36 µg/mL)
CC(C)=CCC/C(C)=C/CC/C(C)=C/CC/C=C(\C)CC/C=C(\C)CCC=C(C)C [SQUALENE] | 122 µM (≈ 50.1 µg/mL)
CC(C)c1ccc2c(c1)C(=O)C[C@H]1C(C)(C)CCC[C@]21C | > 300 µM
CCCCCCCCCCCCCC(=O)OCCc1ccc(O)cc1 | > 300 µM
CC(C)c1ccc2c(c1)CC[C@H]1C(C)(C)C(=O)CC[C@]21C | 148 µM (≈ 42.1 µg/mL)
COc1cc2oc(-c3ccc(O)cc3)c(OC)c(=O)c2c(O)c1OC [PENDULETIN] | 157 µM (≈ 54.1 µg/mL)
COc1ccc(-c2oc3cc(OC)c(OC)c(OC)c3c(=O)c2OC)cc1OC [HEXAMETHOXYFLAVONE] | 179 µM (≈ 72.1 µg/mL)
COc1ccc(-c2oc3cc(OC)c(OC)c(O)c3c(=O)c2OC)cc1OC [ARTEMETIN] | 186 µM (≈ 72.1 µg/mL)
CC[C@@H](CO)NCCN[C@@H](CC)CO [ETHAMBUTOL] | 30.6 µM (≈ 6.25 µg/mL)
